Laboratory results published in ChEMBL document CHEMBL4689842, “EUbOPEN Chemogenomics Library wave 1” (2021).
“And” between values parts separate entries of the source, which are not always exact repeats. Equal values may be shown once.

Test system: Fibroblast
Experiment: Multiplex assay against human fibroblast
Type: toxicity, cell-based
In short: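 Imaging took place on a CQ1 microscope at 37°C and 5% CO2 once compound had been added to live cells stained at seeding with Hoechst33342, BioTracker Green Microtubule Cytoskeleton Dye, MitoTracker Red and Annexin V Alexa Fluor 680. CellPathfinder machine-learning gating classed cells as Hoechst high-intensity objects or normal cells, classed normal cells as having healthy, pyknosed or fragmented nuclei, and classed pyknosed cells as mitotic or apoptotic. Tubulin, mitochondrial-mass and membrane-permeability phenotypes are per cents of the healthy-nucleus cells.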

[1] = 12 h, 1 µM, compound concentration 1 uM, replicate 1
[2] = 12 h, 1 µM, compound concentration 1 uM, replicate 2
[3] = 12 h, 10 µM, compound concentration 10 uM, replicate 1
[4] = 12 h, 10 µM, compound concentration 10 uM, replicate 2
[5] = 24 h, 1 µM, compound concentration 1 uM, replicate 1
[6] = 24 h, 1 µM, compound concentration 1 uM, replicate 2
[7] = 24 h, 10 µM, compound concentration 10 uM, replicate 1
[8] = 24 h, 10 µM, compound concentration 10 uM, replicate 2

## CC[C@@]1(O)C(=O)OCc2c1cc1n(c2=O)Cc2cc3ccccc3nc2-1 [CAMPTOTHECIN]
[1]
  Population Apoptotic (%): 68% and 80%
  Population Fragmented Nuclei (%): 42% and 41% and 43%
  Population Healthy Nuclei (%): 49% and 43% and 37%
  Population Membrane Permeable-Phenotype (%): 10% and 7% and 5%
  Population Mitochondria Different-Phenotype (%): 3% and 9% and 7%
  Population Mitotic Cells (%): 31% and 20% and 19%
  Population Normal (%): 84% and 52% and 47%
  Population Pyknosed Nuclei (%): 8% and 15% and 19%
  Total Cell Count: 256 and 440 and 382
[2]
  Population Fragmented Nuclei (%): 64% and 80%
  Population Healthy Nuclei (%): 32% and 19% and 34%
  Population Hoechst High Intensity Objects (%): 37% and 59% and 67%
  Population Membrane Permeable-Phenotype (%): 15% and 16% and 6%
  Population Mitochondria Different-Phenotype (%): 10% and 12% and 30%
  Population Normal (%): 62% and 40% and 32%
  Population Pyknosed Nuclei (%): 3% and 0% and 1%
  Population Tubulin-Different-Phenotype (%): 21% and 28% and 24%
[3]
  Population Apoptotic (%): 87%
  Population Fragmented Nuclei (%): 34%
  Population Healthy Nuclei (%): 43%
  Population Hoechst High Intensity Objects (%): 27%
  Population Membrane Permeable-Phenotype (%): 3%
  Population Mitochondria Different-Phenotype (%): 11%
  Population Mitotic Cells (%): 12%
  Population Normal (%): 72%
  Population Pyknosed Nuclei (%): 21%
  Population Tubulin-Different-Phenotype (%): 9%
  Total Cell Count: 198
[4]
  Population Apoptotic (%): 50%
  Population Fragmented Nuclei (%): 65%
  Population Healthy Nuclei (%): 30%
  Population Hoechst High Intensity Objects (%): 41%
  Population Membrane Permeable-Phenotype (%): 7%
  Population Mitochondria Different-Phenotype (%): 7%
  Population Mitotic Cells (%): 50%
  Population Normal (%): 58%
  Population Pyknosed Nuclei (%): 4%
  Population Tubulin-Different-Phenotype (%): 7%
  Total Cell Count: 74
[5]
  Population Apoptotic (%): 78% and 72% and 90%
  Population Fragmented Nuclei (%): 39% and 40% and 34%
  Population Healthy Nuclei (%): 48% and 43% and 55%
  Population Membrane Permeable-Phenotype (%): 10% and 4% and 6%
  Population Mitochondria Different-Phenotype (%): 7% and 15% and 8%
  Population Mitotic Cells (%): 21% and 27% and 9%
  Population Normal (%): 54% and 49% and 89%
  Population Pyknosed Nuclei (%): 12% and 16% and 10%
  Population Tubulin-Different-Phenotype (%): 16% and 11% and 12%
  Total Cell Count: 414 and 405 and 222
[6]
  Population Fragmented Nuclei (%): 57% and 80% and 66%
  Population Healthy Nuclei (%): 40% and 18% and 32%
  Population Hoechst High Intensity Objects (%): 44% and 56% and 68%
  Population Membrane Permeable-Phenotype (%): 15% and 16% and 0%
  Population Mitochondria Different-Phenotype (%): 25% and 16% and 28%
  Population Normal (%): 55% and 43% and 31%
  Population Pyknosed Nuclei (%): 2% and 1%
  Population Tubulin-Different-Phenotype (%): 20% and 29% and 36%
[7]
  Population Apoptotic (%): 85%
  Population Fragmented Nuclei (%): 34%
  Population Healthy Nuclei (%): 45%
  Population Hoechst High Intensity Objects (%): 28%
  Population Membrane Permeable-Phenotype (%): 6%
  Population Mitochondria Different-Phenotype (%): 9%
  Population Mitotic Cells (%): 14%
  Population Normal (%): 71%
  Population Pyknosed Nuclei (%): 19%
  Population Tubulin-Different-Phenotype (%): 7%
  Total Cell Count: 201
[8]
  Population Apoptotic (%): 100%
  Population Fragmented Nuclei (%): 65%
  Population Healthy Nuclei (%): 31%
  Population Hoechst High Intensity Objects (%): 42%
  Population Membrane Permeable-Phenotype (%): 0%
  Population Mitochondria Different-Phenotype (%): 0%
  Population Mitotic Cells (%): 0%
  Population Normal (%): 57%
  Population Pyknosed Nuclei (%): 2%
  Total Cell Count: 77
